Assays:
[1] = test system: Enterococcus faecalis; test: Antibacterial activity against Streptococcus faecalis ATCC 10541 assessed as growth inhibition after 18 hrs by broth dilution method; type: functional; settings: ATCC 10541, 18 h
Summary of the method: (§1)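 Twofold serial dilutions in heart infusion broth. Inoculum was a 24-h heart infusion broth culture diluted 100-fold in physiological saline. Tubes incubated 30 °C for 18 h; the table footnote gives 32 °C for 24 h. MIC in µg/ml is the lowest level giving complete growth inhibition.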

[2] = test system: Mus musculus; test: Toxicity in ICR mouse allografted with mouse S180A assessed as mortality at 25 mg/kg, ip qd for 5 days; type: organism-based; parameters: dose 25 mg/kg, route intraperitoneal; settings: in vivo, 120 h
Summary of the method: (§2)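 Ascites Sarcoma 180 (1 × 10^7 cells) implanted into ICR mice, six per group; compound in saline ip once daily days 1-5; sacrifice on day 7; total packed cell volume (ascites volume × PCV) compared with controls as T/C %; mortality recorded.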

[3] = Ratio of compound LD50 to streptozotocin LD50 for JCL-ICR mouse; type: ADME, organism-based; settings: in vivo
[4] = test system: Pseudomonas fluorescens; test: Antibacterial activity against Pseudomonas fluorescens NIHJ B-254 assessed as growth inhibition after 18 hrs by broth dilution method; type: functional; settings: NIHJ B-254, 18 h; summary of the method: as §1
[5] = Antitumor activity against mouse S180A allografted in ICR mouse assessed as tumor growth at 25 mg/kg, ip qd for 5 days measured on day 7 relative to control; type: functional; settings: route intraperitoneal
Summary of the method: (§3)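 Ascites Sarcoma 180 (1 × 10^7 cells) implanted into ICR mice, six animals per group. Five daily ip injections in saline (days 1–5). Sacrificed day 7. T/C % computed from total packed cell volume (ascites volume × PCV) vs controls. Grades: 100-66 = -, 65-41 = +, 40-11 = ++, 10-0 = +++.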

[6] = test system: Micrococcus luteus; test: Antibacterial activity against Sarcina lutea ATCC 9341 assessed as growth inhibition after 18 hrs by broth dilution method; type: functional; settings: ATCC 9341, 18 h; summary of the method: as §1
[7] = test system: Staphylococcus aureus; test: Antibacterial activity against Staphylococcus aureus FDA 209P JC-1 assessed as growth inhibition after 18 hrs by broth dilution method; type: functional; settings: FDA 209P JC-1, 18 h; summary of the method: as §1
[8] = test system: Salmonella typhi; test: Antibacterial activity against Salmonella typhi IFM 3020 assessed as growth inhibition after 18 hrs by broth dilution method; type: functional, Salmonella enterica subsp. enterica serovar Typhi; settings: Salmonella enterica, IFM 3020, 18 h
Summary of the method: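 Twofold serial dilutions in heart infusion broth; inoculum from 24 h heart infusion broth culture diluted 100-fold in physiological saline; tubes incubated 30 °C for 18 h; MIC (µg/ml) = lowest level giving complete growth inhibition.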

[9] = (§4) Acute toxicity in ip dosed JCL-ICR mouse assessed as animal death; type: organism-based; settings: JCL-ICR, in vivo
Summary of the method: (§5)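 Groups of ten female JCL-ICR mice given single ip dose in physiological saline; deaths followed over 7 days; LD50 (and LD10) derived by Litchfield–Wilcoxon method.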

[10] = test system: Mus musculus; test: as §4; type: organism-based; settings: in vivo; summary of the method: as §5
[11] = test system: Klebsiella pneumoniae; test: Antibacterial activity against Klebsiella pneumoniae ATCC 10031 assessed as growth inhibition after 18 hrs by broth dilution method; type: functional; settings: ATCC 10031, 18 h; summary of the method: as §1
[12] = test system: Rattus norvegicus; test: Diabetogenic activity in Wistar rat assessed as increase in blood sugar level at 71.4 mg/kg, iv administered as single dose by glucose oxidase method; type: ADME, organism-based; parameters: dose 71.4 mg/kg, route intravenous; settings: in vivo
Summary of the method: (§6)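 Male Wistar rats, about 200 g, five per group, fasted 16 h. Single iv dose into the femoral vein in physiological saline, equimolar across compounds. Caudal-vein blood sampled at set times over 24 h. Sugar measured by glucose oxidase.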

[13] = test system: Escherichia coli; test: Antibacterial activity against Escherichia coli NIHJ JC-2 assessed as growth inhibition after 18 hrs by broth dilution method; type: functional; settings: NIHJ JC-2, 18 h; summary of the method: as §1
[14] = test system: Mus musculus; test: Ratio of compound LD10 to streptozotocin LD10 for JCL-ICR mouse; type: ADME, organism-based; settings: in vivo
[15] = test system: Bacillus subtilis; test: Antibacterial activity against Bacillus subtilis ATCC 6633 assessed as growth inhibition after 18 hrs by broth dilution method; type: functional; settings: ATCC 6633, 18 h; summary of the method: as §1
[16] = test system: Shigella sonnei; test: Antibacterial activity against Shigella sonnei assessed as growth inhibition after 18 hrs by broth dilution method; type: functional; summary of the method: as §1
[17] = test system: Proteus vulgaris; test: Antibacterial activity against Proteus vulgaris AHU 1469 assessed as growth inhibition after 18 hrs by broth dilution method; type: functional; settings: AHU 1469, 18 h; summary of the method: as §1
[18] = test system: Mus musculus; test: Toxicity in ICR mouse allografted with mouse EAC assessed as mortality at 125 mg/kg, ip qd for 5 days; type: organism-based; parameters: dose 125 mg/kg, route intraperitoneal; settings: in vivo, 120 h
Summary of the method: (§7)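 Ehrlich ascites carcinoma (1 × 10^7 cells) implanted into ICR mice, six per group; compound ip daily for 5 days; mice sacrificed day 7; tumour burden as total packed cell volume (ascites volume × PCV), T/C % vs controls; mortality recorded.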

[19] = test system: L1210; test: Antitumor activity against mouse L1210 cells allografted in BDF1 mouse assessed as increase in host lifespan at 100 mg/kg, ip qd for 5 days relative to control; type: functional; settings: 120 h, route intraperitoneal
Summary of the method: (§8)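 L1210 (1 × 10^5 cells) implanted into BDF1 mice, six per group; compound in saline ip once daily days 1-5; effect read as % increase in life span, ILS = [(treated life span/control life span) − 1] × 100.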

[20] = test system: Mus musculus; test: Toxicity in BDF1 mouse allografted with mouse L1210 cells assessed as mortality at 100 mg/kg, ip qd for 5 days; type: organism-based; parameters: dose 100 mg/kg, route intraperitoneal; settings: in vivo, 120 h; summary of the method: as §8
[21] = test system: Rattus norvegicus; test: Diabetogenic activity in iv dosed Wistar rat assessed as increase in blood sugar level administered as single dose by glucose oxidase method; type: ADME, organism-based; settings: in vivo; summary of the method: as §6
[22] = test system: Ehrlich; test: Antitumor activity against mouse EAC allografted in ICR mouse assessed as tumor growth at 125 mg/kg, ip qd for 5 days measured on day 7 relative to control; type: functional; settings: route intraperitoneal
Summary of the method: (§9)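 Ehrlich ascites carcinoma (1 × 10^7 cells) implanted into ICR mice, six per group. Drug in saline ip, qd days 1–5. Mice killed day 7. Total packed cell volume = ascites volume × % packed cell volume; T/C % = TPCV treated/control × 100. Activity graded from T/C.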

[23] = test system: Mus musculus; test: Toxicity in ICR mouse allografted with mouse S180A assessed as mortality at 50 mg/kg, ip qd for 5 days; type: organism-based; parameters: dose 50 mg/kg, route intraperitoneal; settings: in vivo, 120 h; summary of the method: as §2
[24] = Antitumor activity against mouse S180A allografted in ICR mouse assessed as tumor growth at 50 mg/kg, ip qd for 5 days measured on day 7 relative to control; type: functional; settings: route intraperitoneal; summary of the method: as §3
[25] = test system: Rattus norvegicus; test: Diabetogenic activity in Wistar rat assessed as increase in blood sugar level at 74.7 mg/kg, iv administered as single dose by glucose oxidase method; type: ADME, organism-based; parameters: dose 74.7 mg/kg, route intravenous; settings: in vivo; summary of the method: as §6
[26] = test system: L1210; test: Antitumor activity against mouse L1210 cells allografted in BDF1 mouse assessed as increase in host lifespan at 50 mg/kg, ip qd for 5 days relative to control; type: functional; settings: 120 h, route intraperitoneal; summary of the method: as §8
[27] = test system: Mus musculus; test: Toxicity in BDF1 mouse allografted with mouse L1210 cells assessed as mortality at 50 mg/kg, ip qd for 5 days; type: organism-based; parameters: dose 50 mg/kg, route intraperitoneal; settings: in vivo, 120 h; summary of the method: as §8
[28] = test system: Mus musculus; test: Toxicity in ICR mouse allografted with mouse EAC assessed as mortality at 150 mg/kg, ip qd for 5 days; type: organism-based; parameters: dose 150 mg/kg, route intraperitoneal; settings: in vivo, 120 h; summary of the method: as §7
[29] = test system: Ehrlich; test: Antitumor activity against mouse EAC allografted in ICR mouse assessed as tumor growth at 150 mg/kg, ip qd for 5 days measured on day 7 relative to control; type: functional; settings: route intraperitoneal; summary of the method: as §9
[30] = test system: Rattus norvegicus; test: Diabetogenic activity in Wistar rat assessed as increase in blood sugar level at 68 mg/kg, iv administered as single dose by glucose oxidase method; type: ADME, organism-based; parameters: dose 68 mg/kg, route intravenous; settings: in vivo; summary of the method: as §6

Compound	Activity [2]	selectivity ratio [3]	T/C [5]	LD50 [9]	LD10 [10]	Ratio [14]	Activity [18]	Activity [21]	T/C [22]	Activity [23]	T/C [24]	ILS at 50 mg/kg [26]	Activity [27]	further results
CCO[C@@H]1O[C@H](CO)[C@@H](O)[C@H](O)[C@H]1NC(=O)N(C)N=O	Non-toxic	2	37%	2050 mg/kg	1550 mg/kg	2	–	–	–	–	–	–	–	MIC [1]: > 1000 µg/mL; MIC [4]: > 1000 µg/mL; MIC [6]: > 1000 µg/mL; MIC [7]: > 1000 µg/mL; MIC [8]: > 1000 µg/mL; MIC [11]: > 1000 µg/mL; Activity [12]: Non-toxic; MIC [13]: > 1000 µg/mL; MIC [15]: > 1000 µg/mL; MIC [16]: > 1000 µg/mL; MIC [17]: > 1000 µg/mL
CCO[C@H]1O[C@H](CO)[C@@H](O)[C@H](O)[C@H]1NC(=O)N(CC)N=O	–	–	–	–	–	–	Non-toxic	Non-toxic	60%	Non-toxic	63%	–	–	ILS at 100 mg/kg [19]: 14%; Activity [20]: Non-toxic
CCCN(N=O)C(=O)N[C@H]1[C@H](OC)O[C@H](CO)[C@@H](O)[C@@H]1O	–	–	–	–	–	–	Non-toxic	Non-toxic	72%	Non-toxic	69%	–	–	ILS at 100 mg/kg [19]: 7%; Activity [20]: Non-toxic
CCCO[C@@H]1O[C@H](CO)[C@@H](O)[C@H](O)[C@H]1NC(=O)N(C)N=O	–	2	–	2150 mg/kg	1240 mg/kg	2	–	–	–	Non-toxic	32%	30%	Non-toxic	MIC [1]: > 1000 µg/mL; Activity [25]: Non-toxic; MIC [4]: > 1000 µg/mL; MIC [6]: > 1000 µg/mL; MIC [7]: > 1000 µg/mL; MIC [8]: > 1000 µg/mL; MIC [11]: > 1000 µg/mL; MIC [13]: > 1000 µg/mL; MIC [15]: > 1000 µg/mL; MIC [16]: > 1000 µg/mL; MIC [17]: > 1000 µg/mL
CCCN(N=O)C(=O)N[C@H]1[C@@H](OC)O[C@H](CO)[C@@H](O)[C@@H]1O	–	–	–	–	–	–	Non-toxic	Non-toxic	61%	Non-toxic	55%	–	–	–
CCCCO[C@@H]1O[C@H](CO)[C@@H](O)[C@H](O)[C@H]1NC(=O)N(C)N=O	Non-toxic	2	40%	1580 mg/kg	1100 mg/kg	2	–	Non-toxic	–	–	–	33%	Non-toxic	Activity [28]: Non-toxic; T/C [29]: 4%
CCCCO[C@H]1O[C@H](CO)[C@@H](O)[C@H](O)[C@H]1NC(=O)N(CCCC)N=O	–	2	–	660 mg/kg	410 mg/kg	2	Non-toxic	Non-toxic	53%	Non-toxic	80%	–	–	–
CCCO[C@H]1O[C@H](CO)[C@@H](O)[C@H](O)[C@H]1NC(=O)N(C)N=O	Non-toxic	2	32%	1470 mg/kg	1020 mg/kg	2	Non-toxic	Non-toxic	37%	–	–	29%	Non-toxic	–
CCCCN(N=O)C(=O)N[C@H]1[C@H](OC)O[C@H](CO)[C@@H](O)[C@@H]1O	–	–	–	–	–	–	Non-toxic	Non-toxic	52%	Non-toxic	54%	12%	Non-toxic	–
CO[C@H]1O[C@H](CO)[C@@H](O)[C@H](O)[C@H]1NC(=O)N(C)N=O	Non-toxic	2	37%	1930 mg/kg	1380 mg/kg	2	–	–	–	–	–	35%	Non-toxic	MIC [1]: > 1000 µg/mL; Activity [28]: Non-toxic; MIC [4]: > 1000 µg/mL; MIC [6]: > 1000 µg/mL; T/C [29]: 16%; MIC [7]: > 1000 µg/mL; MIC [8]: > 1000 µg/mL; MIC [11]: > 1000 µg/mL; MIC [13]: > 1000 µg/mL; Activity [30]: Non-toxic; MIC [15]: > 1000 µg/mL; MIC [16]: > 1000 µg/mL; MIC [17]: > 1000 µg/mL
CCCCO[C@H]1O[C@H](CO)[C@@H](O)[C@H](O)[C@H]1NC(=O)N(C)N=O	–	2	–	2000 mg/kg	1200 mg/kg	2	–	Non-toxic	–	Non-toxic	20%	30%	Non-toxic	Activity [28]: Non-toxic; T/C [29]: 16%
CCO[C@@H]1O[C@H](CO)[C@@H](O)[C@H](O)[C@H]1NC(=O)N(CC)N=O	–	–	–	–	–	–	–	Non-toxic	–	Non-toxic	59%	–	–	ILS at 100 mg/kg [19]: 10%; Activity [20]: Non-toxic

Reference: ChEMBL document CHEMBL3272319, “Alkyl streptozotocin analogues with improved biological activities” (J Med Chem, 1976)
